Assay results published in ChEMBL document CHEMBL4339192, “De Novo Designed Amphipathic α-Helical Antimicrobial Peptides Incorporating Dab and Dap Residues on the Polar Face To Treat the Gram-Negative Pathogen, Acinetobacter baumannii” (J Med Chem, 2019).
Values after ≈ are worked out from the molar mass of the structure shown. Where a SMILES comes first, the peptide text is derived from it. Bridges are numbered along the chain shown (N, C = ends). [ ]: non-standard residue; d: D form. The star is where a group is joined. X1 = CC[C@H](C)CCCCC(=O)*; Dab = NCC[C@H](N)C(=O)O

Key:
Assay type in all cases: functional
Acinetobacter baumannii [1] = experiment: Antibacterial activity against polymyxin B/colistin-resistant Acinetobacter baumannii M89941 measured after 24 hrs by microtiter dilution method
Method in brief: (§1)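 Broth microdilution in Mueller-Hinton (MH) medium. […] Plates were incubated 24 h at 37 °C. MIC was the lowest peptide concentration that inhibited growth, based on three sets of replicates.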

Acinetobacter baumannii [2] = experiment: Antibacterial activity against polymyxin B/colistin-resistant Acinetobacter baumannii M89951 measured after 24 hrs by microtiter dilution method; method in brief: as §1
Acinetobacter baumannii [3] = experiment: Antibacterial activity against polymyxin B/colistin-resistant Acinetobacter baumannii M89952 measured after 24 hrs by microtiter dilution method; method in brief: as §1
Acinetobacter baumannii [4] = experiment: Antibacterial activity against polymyxin B/colistin-resistant Acinetobacter baumannii M89953 measured after 24 hrs by microtiter dilution method; method in brief: as §1
Acinetobacter baumannii [5] = experiment: Antibacterial activity against Acinetobacter baumannii 649 measured after 24 hrs in presence of 25% human serum by microtiter dilution method; conditions: Acinetobacter baumannii, 649, 24 h
Method in brief: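 Blood strain 649 was tested by MH broth microdilution with and without 25% (v/v) human serum added to the medium. The test used a final inoculum of 5 × 10^5 cfu/mL and incubation at 37 °C. The ratio is the MIC in serum over the MIC in MH alone.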

Acinetobacter baumannii [6] = experiment: Antibacterial activity against polymyxin B/colistin-resistant Acinetobacter baumannii M89955 measured after 24 hrs by microtiter dilution method; method in brief: as §1
Acinetobacter baumannii [7] = experiment: Antibacterial activity against Acinetobacter baumannii 649 measured after 24 hrs by microtiter dilution method; conditions: Acinetobacter baumannii, 649, 24 h; method in brief: as §1
Acinetobacter baumannii [8] = experiment: Antibacterial activity against polymyxin B/colistin-resistant Acinetobacter baumannii M89949 measured after 24 hrs by microtiter dilution method; method in brief: as §1
Acinetobacter baumannii [9] = experiment: Antibacterial activity against polymyxin B/colistin-resistant Acinetobacter baumannii M89963 measured after 24 hrs by microtiter dilution method; method in brief: as §1

Question: How did the MIC (Acinetobacter baumannii [1]; M89941, 24 h) turn out when `CC(=O)N[C@H](CCCCN)C(=O)N[C@H](CC(C)C)C(=O)N[C@H](CCCNC(=N)N)C(=O)N[C@H](CO)C(=O)N[C@H](CC(C)C)C(=O)N[C@H](CC(C)C)C(=O)N[C@H](CCCNC(=N)N)C(=O)N[C@@H](C(=O)N[C@H](CC(C)C)C(=O)N[C@H](CO)C(=O)N[C@H](CCCNC(=N)N)C(=O)N[C@H](C)C(=O)N[C@H](CCCCN)C(=O)N[C@H](C)C(=O)N[C@H](C)C(=O)N[C@H](CCCCN)C(=O)N[C@H](CC(C)C)C(=O)N[C@H](CCCNC(=N)N)C(=O)N[C@@H](C(=O)N[C@H](CC(C)C)C(=O)N[C@H](CC(C)C)C(=O)N[C@H](CCCNC(=N)N)C(=O)N[C@H](C)C(=O)N[C@H](CC(C)C)C(=O)N[C@H](CO)C(=O)N[C@H](CCCNC(=N)N)C(N)=O)[C@H](C)O)[C@H](C)O` (Ac-[dK][dL][dR][dS][dL][dL][dR][dT][dL][dS][dR][dA][dK][dA][dA][dK][dL][dR][dT][dL][dL][dR][dA][dL][dS][dR]-NH2) was run?
Answer: 1.3 µM (≈ 3.94 µg/mL)

Question: And the MIC (Acinetobacter baumannii [2]; M89951, 24 h)?
Answer: 0.7 µM (≈ 2.12 µg/mL)

Question: And the MIC (Acinetobacter baumannii [3]; M89952, 24 h)?
Answer: 0.7 µM (≈ 2.12 µg/mL)

Question: What about the MIC (Acinetobacter baumannii [4]; M89953, 24 h) of the same compound?
Answer: 0.7 µM (≈ 2.12 µg/mL)

Question: And the MIC (Acinetobacter baumannii [5])?
Answer: 1.3 µM

Question: And the MIC (Acinetobacter baumannii [6]; M89955, 24 h)?
Answer: 0.7 µM (≈ 2.12 µg/mL)

Question: And the MIC (Acinetobacter baumannii [7])?
Answer: 0.7 µM (≈ 2.12 µg/mL)

Question: For `CC[C@H](C)CCCCC(=O)N[C@@H](CCN)C(=O)N[C@H](C(=O)N[C@@H](CCN)C(=O)N[C@H]1CCNC(=O)[C@H]([C@@H](C)O)NC(=O)[C@H](CCN)NC(=O)[C@H](CCN)NC(=O)[C@H](CC(C)C)NC(=O)[C@@H](Cc2ccccc2)NC(=O)[C@H](CCN)NC1=O)[C@@H](C)O` (X1-[Dab]T[Dab][Dab][Dab][dF]L[Dab][Dab]T; lactam 4-C), which MIC (Acinetobacter baumannii [1]; M89941, 24 h) is on record?
Answer: > 25 µM

Question: And the MIC (Acinetobacter baumannii [2]; M89951, 24 h)?
Answer: > 25 µM

Question: What about the MIC (Acinetobacter baumannii [8]; M89949, 24 h) of the same compound?
Answer: > 25 µM

Question: What about the MIC (Acinetobacter baumannii [9]; M89963, 24 h) of the same compound?
Answer: > 25 µM

Question: And the MIC (Acinetobacter baumannii [3]; M89952, 24 h)?
Answer: > 25 µM

Question: What about the MIC (Acinetobacter baumannii [4]; M89953, 24 h) of the same compound?
Answer: > 25 µM

Question: And the MIC (Acinetobacter baumannii [6]; M89955, 24 h)?
Answer: > 25 µM

Question: Which results are given for COLISTIN?
Answer: MIC (Acinetobacter baumannii [1]): > 28 µM; MIC (Acinetobacter baumannii [2]): > 28 µM; MIC (Acinetobacter baumannii [8]): > 28 µM; MIC (Acinetobacter baumannii [9]): > 28 µM; MIC (Acinetobacter baumannii [3]): > 28 µM; MIC (Acinetobacter baumannii [4]): > 28 µM; MIC (Acinetobacter baumannii [6]): > 28 µM
